Measured values taken from ChEMBL document CHEMBL1137056, “Synthesis of fluorinated analogues of SJG-136 and their DNA-binding potential” (Bioorg Med Chem Lett, 2004).

Species: Bos taurus
Experiment: Increase in melting point temperature after 36 hr of incubation [1:5] as measurement of DNA binding affinity using calf thymus DNA
Type: functional
Method in brief: (§1)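 Thermal denaturation of calf thymus DNA, 100 µM DNA with 20 µM ligand (1:5 ligand:DNA molar ratio). Buffer was aqueous 10 mM sodium phosphate with 1 mM EDTA, pH 7.00. Mixtures were incubated at 37°C for the stated time, then the shift in helix melting temperature versus DNA alone was recorded. DNA-only Tm is the mean of 10 determinations.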

Compound | ΔTm [°C]
COc1cc2c(cc1OCCCCOc1cc3c(cc1OC)C(=O)N1CC(=C(F)F)C[C@H]1C=N3)N=C[C@@H]1CC(=C(F)F)CN1C2=O | 6.5
COc1cc2c(cc1O)N=C[C@@H]1CC(=C(F)F)CN1C2=O | 2.2
COc1cc2c(cc1O)N=C[C@@H]1CCCN1C2=O | 0.7
COc1cc2c(cc1OCCCOc1cc3c(cc1OC)C(=O)N1CCC[C@H]1C=N3)N=C[C@@H]1CCCN1C2=O | 15.7
COc1cc2c(cc1OCCCOc1cc3c(cc1OC)C(=O)N1CC(=C(F)F)C[C@H]1C=N3)N=C[C@@H]1CC(=C(F)F)CN1C2=O | 24.9
COc1cc2c(cc1OCCCCCOc1cc3c(cc1OC)C(=O)N1CC(=C(F)F)C[C@H]1C=N3)N=C[C@@H]1CC(=C(F)F)CN1C2=O | 21.3

Species: Bos taurus
Experiment: Increase in melting point temperature after 0h of incubation [1:5 ratio] as measurement of DNA binding affinity using calf thymus DNA
Type: functional
Method in brief: as §1

Compound | ΔTm [°C]
C=C1C[C@H]2C=Nc3cc(OCCCOc4cc5c(cc4OC)C(=O)N4CC(=C)C[C@H]4C=N5)c(OC)cc3C(=O)N2C1 | 25.7
COc1cc2c(cc1OCCCCOc1cc3c(cc1OC)C(=O)N1CC(=C(F)F)C[C@H]1C=N3)N=C[C@@H]1CC(=C(F)F)CN1C2=O | 2.1
COc1cc2c(cc1O)N=C[C@@H]1CC(=C(F)F)CN1C2=O | 1
COc1cc2c(cc1O)N=C[C@@H]1CCCN1C2=O | 0.3
COc1cc2c(cc1OCCCOc1cc3c(cc1OC)C(=O)N1CCC[C@H]1C=N3)N=C[C@@H]1CCCN1C2=O | 10.2
COc1cc2c(cc1OCCCOc1cc3c(cc1OC)C(=O)N1CC(=C(F)F)C[C@H]1C=N3)N=C[C@@H]1CC(=C(F)F)CN1C2=O | 20.8
COc1cc2c(cc1OCCCCCOc1cc3c(cc1OC)C(=O)N1CC(=C(F)F)C[C@H]1C=N3)N=C[C@@H]1CC(=C(F)F)CN1C2=O | 16.2

Species: Bos taurus
Experiment: Increase in melting point temperature after 18 hr of incubation [1:5] as measurement of DNA binding affinity using calf thymus DNA
Type: functional
Method in brief: as §1

Compound | ΔTm [°C]
C=C1C[C@H]2C=Nc3cc(OCCCOc4cc5c(cc4OC)C(=O)N4CC(=C)C[C@H]4C=N5)c(OC)cc3C(=O)N2C1 | 33.6
COc1cc2c(cc1OCCCCOc1cc3c(cc1OC)C(=O)N1CC(=C(F)F)C[C@H]1C=N3)N=C[C@@H]1CC(=C(F)F)CN1C2=O | 5.2
COc1cc2c(cc1O)N=C[C@@H]1CC(=C(F)F)CN1C2=O | 1.7
COc1cc2c(cc1O)N=C[C@@H]1CCCN1C2=O | 0.7
COc1cc2c(cc1OCCCOc1cc3c(cc1OC)C(=O)N1CCC[C@H]1C=N3)N=C[C@@H]1CCCN1C2=O | 15.1
COc1cc2c(cc1OCCCOc1cc3c(cc1OC)C(=O)N1CC(=C(F)F)C[C@H]1C=N3)N=C[C@@H]1CC(=C(F)F)CN1C2=O | 24.6
COc1cc2c(cc1OCCCCCOc1cc3c(cc1OC)C(=O)N1CC(=C(F)F)C[C@H]1C=N3)N=C[C@@H]1CC(=C(F)F)CN1C2=O | 19.2
